A selection: hits, their analogues and other compounds. The true share with any hit is near 3.5%.
MrgX1 ag – human MrgX1 receptor agonism, primary screen. Q96LB2. MrgX1-HEK293 cells, Fluo-4 calcium fluorescence, agonist mode; stronger effect = higher value. B-score at 10 µM. 0.44% of 310,000 active. AID 588627;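 active = calcium response B-score plate-corrected fluorescence ratio at least 3 library SD, with starting fluorescence B-score inside 5 SD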
Target sequence (Q96LB2 whole entry, looked up): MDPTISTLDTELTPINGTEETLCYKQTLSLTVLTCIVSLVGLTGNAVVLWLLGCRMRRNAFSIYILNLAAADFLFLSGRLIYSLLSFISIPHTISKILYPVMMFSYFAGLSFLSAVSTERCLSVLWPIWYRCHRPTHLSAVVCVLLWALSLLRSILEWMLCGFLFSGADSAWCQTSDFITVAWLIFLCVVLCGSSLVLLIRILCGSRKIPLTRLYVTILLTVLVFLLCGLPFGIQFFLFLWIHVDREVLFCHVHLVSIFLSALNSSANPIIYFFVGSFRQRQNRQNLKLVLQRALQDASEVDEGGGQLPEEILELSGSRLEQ
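Test system: Stable human MrgX1 HEK293 cell line | Schedule: Overnight plating before 1 h dye loading | Read-out basis: Baseline-normalised fluorescence change ratio, B-scored | Detection: Kinetic calcium dye fluorescence, Fluo-4 NW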
MrgX1 PAM – human MrgX1 positive allosteric modulation, primary screen; Q96LB2; MrgX1-HEK293, Fluo-4 calcium flux, FDSS; stronger effect = higher value; B-score at 10 µM; 0.63% of 310,000 active;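 active = plate-corrected calcium response at least 3 library SD above typical, normal starting fluorescence, not activating the receptor alone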;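 note: compound read alongside a low EC10 to EC30 dose of BAM8-22 agonist; peak minus trough fluorescence over baseline measured at the second addition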
MrgX1 antag – antagonists of human MrgX1 receptor; MRGX1-HEK293 calcium flux, Fluo-4, BAM8-22 antagonism; stronger effect = lower value; B-score at 10 µM; 1.3% of 310,000 active;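 active = calcium-response B-score plate-corrected more than 3 library SD below zero, starting fluorescence within 5 deviations, no agonist response on first addition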;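 note: peak minus trough fluorescence over baseline after final BAM8-22 challenge near maximal dose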
RGS4 pot – RGS4 potentiation or activation; 0.92% of 310,000 active; B-score at 10 µM; HEK293 M3R/inducible RGS4, carbachol calcium flux Fluo4; stronger effect = lower value;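 active = B-score of the integrated calcium signal more than 4 SD below the library mean, with starting fluorescence not abnormally high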;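 note: negative B-score means reduced calcium response which marks RGS4 activation or potentiation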
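System: HEK293 FlpIn-TREx cells, stable M3R, doxycycline-inducible RGS4. Timing: overnight RGS4 induction, 30 min dye load 37 °C, 20 min compound RT. Also added: carbachol, ECmax concentration. Measured by: Fluo4 fluorescence kinetic imaging of calcium. Evaluation: integrated calcium ratio converted to B score.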
RGS4 inh – human RGS4 inhibition | P49798 | HEK293 M3R/RGS4 inducible, Fluo-4 calcium flux; stronger effect = higher value; triggered by carbachol at its EC20 | B-score at 10 µM | 0.45% of 310,000 active | AID 463165;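 active = B-score, a plate-corrected calcium signal, over three deviations above library mean, with baseline fluorescence within five deviations of library mean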;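 note: RGS4 expression induced by doxycycline in cells with stable M3 receptor; B-score is computed from the integrated fluorescence ratio over baseline after carbachol; higher B-score means a larger calcium signal and so more RGS4 inhibition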
Target sequence (P49798 whole entry, looked up): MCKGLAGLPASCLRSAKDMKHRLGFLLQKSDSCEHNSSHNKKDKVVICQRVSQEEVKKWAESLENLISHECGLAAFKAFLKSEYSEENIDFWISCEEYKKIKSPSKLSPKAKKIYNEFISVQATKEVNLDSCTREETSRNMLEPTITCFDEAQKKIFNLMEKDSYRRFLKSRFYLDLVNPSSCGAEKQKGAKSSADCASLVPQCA
MrgX1 ant reconf – human MrgX1 receptor antagonism, re-confirmation screen. remaining BAM8-22 calcium response % of control (stronger effect = lower value), % at 10 µM. AID 602420. 19% of 2,300 active. shares compounds with MrgX1 antag. MrgX1-HEK293, BAM8-22 calcium flux, Fluo-4; stronger effect = lower value;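 active = remaining agonist calcium response no higher than 100% minus 3 SD of agonist-only control wells, with starting fluorescence near control levels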;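 note: agonist BAM8-22 given at a near maximal EC90 to ECmax level; peak minus minimum fluorescence divided by baseline after agonist addition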
HEK293 Ca flux – MrgX1 antagonist counter-screen hit in parental HEK293 cells; shares compounds with MrgX1 antag; 2% of 4,000 active; Fluo-4 calcium fluorescence, FDSS; AID 624111; fluorescence ratio F(max-min)/F0 at 10 µM;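 active = duplicate-averaged calcium fluorescence ratio at least three times the standard deviation of buffer wells, a nonspecific response in parental cells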
HEK293 Ca counter – MrgX1 allosteric activator counter-screen hit in parental HEK293 cells. shares compounds with MrgX1 antag. parental HEK293 calcium flux, Fluo-4 fluorescence ratio; stronger effect = higher value. fluorescence ratio F(max-min)/F0 at 10 µM. 0.4% of 4,000 active;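 active = calcium fluorescence ratio, averaged over duplicates, at least 3 SD of the buffer-well ratio, meaning a nonspecific response in receptor-free cells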;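 note: untransfected parental HEK293 lacking MrgX1 used as counterscreen for MrgX1 allosteric activators; fluorescence change taken during the second addition on a kinetic imager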
HEK293 Ca cntr2 – counter-screen for MrgX1 activators: effect in parental HEK293 cells. fluorescence ratio F(max-min)/F0 at 10 µM. Fluo-4 calcium fluorescence (FDSS); stronger effect = higher value. shares compounds with MrgX1 antag. 8.7% of 4,000 active;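 active = calcium fluorescence ratio at least three times the spread of buffer wells, meaning a non-specific response in parental cells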
* = called active by the depositor.

Results for COC1OC(COC(=O)c2ccccc2)C(OC(=O)c2ccccc2)C1OC(=O)c1ccccc1 (stereo not drawn) ?
MrgX1 ag: inactive; MrgX1 PAM: inactive; MrgX1 antag: -5.5*; RGS4 pot: inactive; RGS4 inh: inactive; MrgX1 ant reconf: inactive; HEK293 Ca flux: inactive; HEK293 Ca counter: inactive; HEK293 Ca cntr2: inactive

Results for O=C(COc1ccccc1)NC(=S)Nc1ccc2c3c(cccc13)CC2 ?
MrgX1 ag: inactive; MrgX1 PAM: inactive; MrgX1 antag: inactive; RGS4 pot: inactive; RGS4 inh: inactive

How did Cc1ccc(-c2nc(CSCC(=O)N3CCCC3)c(C)o2)cc1 do in these assays?
MrgX1 ag: inactive; MrgX1 PAM: inactive; MrgX1 antag: inactive; RGS4 pot: inactive; RGS4 inh: inactive

What do the screens show for `COc1ccc(N(CC(=O)O)S(=O)(=O)c2cccnc2)cc1`?
MrgX1 ag: inactive; MrgX1 PAM: inactive; MrgX1 antag: -6.8*; RGS4 pot: inactive; RGS4 inh: inactive; MrgX1 ant reconf: inactive; HEK293 Ca flux: inactive; HEK293 Ca counter: inactive; HEK293 Ca cntr2: inactive

What do the screens show for `COc1ccc(OCC(=O)Nc2ccc(Cl)cc2)cc1`?
MrgX1 ag: inactive; MrgX1 PAM: inactive; MrgX1 antag: -5*; RGS4 pot: inactive; RGS4 inh: inactive; MrgX1 ant reconf: inactive; HEK293 Ca flux: inactive; HEK293 Ca counter: inactive; HEK293 Ca cntr2: inactive

How did CC1(C)C(C#N)=C(N)OC2=C1C(=O)CCC2 do in these assays?
MrgX1 ag: inactive; MrgX1 PAM: inactive; MrgX1 antag: -5.7*; RGS4 pot: inactive; RGS4 inh: inactive; MrgX1 ant reconf: inactive; HEK293 Ca flux: inactive; HEK293 Ca counter: inactive; HEK293 Ca cntr2: inactive

What do the screens show for `O=C1CN(S(=O)(=O)c2cccc(C(=O)O)c2)c2ccccc2N1`?
MrgX1 ag: inactive; MrgX1 PAM: inactive; MrgX1 antag: inactive; RGS4 pot: inactive; RGS4 inh: inactive

What do the screens show for `O=S(=O)(c1ccccc1Cl)N1CCC(O)(c2ccc3c(c2)OCO3)CC1`?
MrgX1 ag: inactive; MrgX1 PAM: inactive; MrgX1 antag: -4.9*; RGS4 pot: inactive; RGS4 inh: inactive; MrgX1 ant reconf: inactive; HEK293 Ca flux: inactive; HEK293 Ca counter: inactive; HEK293 Ca cntr2: inactive

What do the screens show for `CCc1nonc1NC(=O)c1oc2c(C)c(C)ccc2c1C`?
MrgX1 ag: inactive; MrgX1 PAM: inactive; MrgX1 antag: inactive; RGS4 pot: inactive; RGS4 inh: inactive

What do the screens show for `CC(=O)N1CCN(c2ccc(NC(=O)COc3ccc(Cl)cc3Cl)cc2)CC1`?
MrgX1 ag: inactive; MrgX1 PAM: inactive; MrgX1 antag: -7*; RGS4 pot: inactive; RGS4 inh: inactive; MrgX1 ant reconf: 85%*; HEK293 Ca flux: inactive; HEK293 Ca counter: inactive; HEK293 Ca cntr2: inactive

How did O=C(NC1CCCCC1)C(=S)N1CCOCC1 do in these assays?
MrgX1 ag: inactive; MrgX1 PAM: inactive; MrgX1 antag: -5.4*; RGS4 pot: inactive; RGS4 inh: inactive; MrgX1 ant reconf: inactive; HEK293 Ca flux: inactive; HEK293 Ca counter: inactive; HEK293 Ca cntr2: inactive

How did CC1(c2ccccc2)NC(=O)N(CC(=O)Nc2nnc(C3CC3)s2)C1=O (stereo not drawn) do in these assays?
MrgX1 ag: inactive; MrgX1 PAM: inactive; MrgX1 antag: inactive; RGS4 pot: inactive; RGS4 inh: inactive

Results for CC(OC(=O)COc1ccc(Nc2ccccc2)cc1)C(=O)N(C)c1ccccc1 (stereo not drawn) ?
MrgX1 ag: inactive; MrgX1 PAM: inactive; MrgX1 antag: inactive; RGS4 pot: inactive; RGS4 inh: inactive

Results for O=C(COC(=O)CSc1ccc(F)cc1)NNC(=O)c1ccc([N+](=O)[O-])cc1 ?
MrgX1 ag: inactive; MrgX1 PAM: inactive; MrgX1 antag: inactive; RGS4 pot: inactive; RGS4 inh: inactive

Results for CC(=O)c1c(C)[nH]c(C(=O)Nc2nc(-c3ccc(-c4ccccc4)cc3)cs2)c1C ?
MrgX1 ag: inactive; MrgX1 PAM: inactive; MrgX1 antag: -12*; RGS4 pot: inactive; RGS4 inh: inactive; MrgX1 ant reconf: 52%*; HEK293 Ca flux: inactive; HEK293 Ca counter: inactive; HEK293 Ca cntr2: inactive

What do the screens show for `CN(C)S(=O)(=O)c1cccc(NC(=O)CCc2nc3cc(S(=O)(=O)N4CCOCC4)ccc3n2C)c1`?
MrgX1 ag: inactive; MrgX1 PAM: inactive; MrgX1 antag: inactive; RGS4 pot: inactive; RGS4 inh: inactive

How did Cc1cc(OC(C)C(=O)NCCCn2ccnc2)c2c(C)c(C)c(=O)oc2c1 (stereo not drawn) do in these assays?
MrgX1 ag: inactive; MrgX1 PAM: inactive; MrgX1 antag: inactive; RGS4 pot: inactive; RGS4 inh: inactive

What do the screens show for `Cc1ccc(NC(=O)CSc2ncnc3ccccc23)cc1S(=O)(=O)N1CCCCCC1`?
MrgX1 ag: inactive; MrgX1 PAM: inactive; MrgX1 antag: -5.3*; RGS4 pot: inactive; RGS4 inh: inactive; MrgX1 ant reconf: 67%*; HEK293 Ca flux: inactive; HEK293 Ca counter: inactive; HEK293 Ca cntr2: inactive

What do the screens show for `Cc1ccc(-n2ccnc(SCC(=O)NCCc3ccccc3)c2=O)cc1F`?
MrgX1 ag: inactive; MrgX1 PAM: inactive; MrgX1 antag: -4.6*; RGS4 pot: inactive; RGS4 inh: inactive; MrgX1 ant reconf: inactive; HEK293 Ca flux: inactive; HEK293 Ca counter: inactive; HEK293 Ca cntr2: inactive

What do the screens show for `c1ccc(CNc2nc3ccccc3n2CCN2CCOCC2)nc1`?
MrgX1 ag: inactive; MrgX1 PAM: inactive; MrgX1 antag: -4.7*; RGS4 pot: inactive; RGS4 inh: inactive; MrgX1 ant reconf: inactive; HEK293 Ca flux: inactive; HEK293 Ca counter: inactive; HEK293 Ca cntr2: inactive

How did CCOc1ccc(S(=O)(=O)N2CCOCC2)cc1NS(=O)(=O)c1ccc(OC)c([N+](=O)[O-])c1 do in these assays?
MrgX1 ag: inactive; MrgX1 PAM: inactive; MrgX1 antag: inactive; RGS4 pot: inactive; RGS4 inh: inactive

Assay outcomes (PubChem)
